Results pooled from the literature.
Compare with care: the assays were run in different laboratories.
Target: Cyclin-dependent kinase-like 3 (CDKL3, Homo sapiens, UniProt Q8IVW4)

Nc1ncc2c(n1)-c1c([nH]c3ccc(C#CC4CC4)cc13)CCCC2 — remaining binding (binding, competition with immobilised ligand; 1 µM): 83%
COc1ncc2cc3ccccc3nc2c1C#N — remaining binding (binding, competition with immobilised ligand; 5 µM): 85%
O=C(Nc1c[nH]nc1C(=O)NC1CCNCC1)c1cc(F)cc(F)c1 — remaining binding (binding, competition with immobilised ligand; 1 µM): 100%
CN(CCCC(F)(F)F)c1nccc(-c2cnn3ncccc23)n1 — remaining binding (binding; 1 µM): 100%
O=C(NCCCN1CCOCC1)c1ccc(Nc2ncc(Cl)c(-c3ccc(Cl)s3)n2)cc1 — remaining binding (binding, competition with immobilised ligand; 1 µM): 86%
CN(c1ccnc(CNc2nc(Nc3ccc4c(c3)CC(=O)N4)ncc2C(F)(F)F)n1)S(C)(=O)=O — remaining binding (cell-free assay, competition with immobilised ligand; 1 µM): 78%
Cc1cnn2ncc(-c3ccnc(N(C)C)n3)c2c1 — remaining binding (binding; 1 µM): 86%
C=CC(=O)N1CCC(C(=O)NCC(=O)N2CCN(c3nc(-c4cnc(N)nc4C(F)F)nc(N4CCOCC4)n3)CC2)CC1 — remaining binding (binding, competition with immobilised ligand; 1 µM): 100%
CN(C)CC#Cc1ccc(OCCCc2sc(N3CCc4cccc(C(=O)Nc5nc6ccccc6s5)c4C3)nc2C(=O)O)c(F)c1 — remaining binding (cell-free assay, competition with immobilised ligand; 1 µM): 100%
O=C(c1ccc(Nc2nccc(-c3cc4ccccc4s3)n2)cc1)N1CCC(N2CCCC2)CC1 — remaining binding (binding, competition with immobilised ligand; 1 µM): 58%
C[C@@H]1CCN(c2nccc(-c3cnn4ncccc34)n2)C1 — remaining binding (binding; 1 µM): 93%
Cn1nc(C(=O)NCc2ccc(C(=O)O)cc2)cc1-c1ccc2[nH]ccc2c1 — remaining binding (cell-free assay, competition with immobilised ligand; 0.1 µM): 100%
N[C@H]1CCN(c2nccc(-c3cnn4ncccc34)n2)C1 — remaining binding (binding; 1 µM): 100%
COc1cnc(Nc2cccc(S(N)(=O)=O)c2)nc1N1CCN(c2ccccc2)CC1 — remaining binding (binding, competition with immobilised ligand; 1 µM): 100%
CC(C)(O)c1cncc(-c2nc3ccc(F)cc3n2C2CC2)c1 — remaining binding (cell-free assay, competition with immobilised ligand; 1 µM): 84%
F[C@@H]1CCN(c2nccc(-c3cnn4ncccc34)n2)C1 — remaining binding (binding; 1 µM): 100%
CNCc1ccccc1-c1csc([C@H](C)Nc2nc(C)nc3cc(OC)c(OC)cc23)c1 — remaining binding (cell-free assay, competition with immobilised ligand; 1 µM): 97%
CNC(=O)[C@@H]1CC[C@@H](n2c(-c3ccc4cnccc4c3)nc3ccc(C(=O)NCc4cccc(C(N)=O)c4)cc32)C1 — remaining binding (binding, competition with immobilised ligand; 1 µM): 96%
CCCCN(CCCC)C(=O)CN1C[C@H](c2cc(OC)c3c(c2)OCO3)[C@@H](C(=O)O)[C@@H]1CC(C)(C)CCC — remaining binding (cell-free assay, competition with immobilised ligand; 1 µM): 100%
Cc1cnc(Nc2ccc(C(=O)N3CCC(N4CCCC4)CC3)cc2)nc1-c1cc2ccccc2s1 — remaining binding (binding, competition with immobilised ligand; 1 µM): 89%
